Among the data in PubChem BioAssay AID493091 (Sanford-Burnham Center for Chemical Genomics, 2011) are inhibition values, retold here.

“And” between values parts separate entries of the source, which are not always exact repeats. Equal entries are not always repeated. Screen size: about 340,000 compounds; about 3,000 (0.88%) were called active.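 Rule for the calls: active = inhibition above about 50% at 20 µM (limit read from the data); inactive = the rest.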 Only a selection was taken, and actives are over-represented in it overall. Where a structure was tested more than once in an assay, its records may differ in their call.

Sequence of Carboxy-terminal domain RNA polymerase II polypeptide A small phosphatase 1 (Homo sapiens) (Q9GZU7 76-261 limits assumed): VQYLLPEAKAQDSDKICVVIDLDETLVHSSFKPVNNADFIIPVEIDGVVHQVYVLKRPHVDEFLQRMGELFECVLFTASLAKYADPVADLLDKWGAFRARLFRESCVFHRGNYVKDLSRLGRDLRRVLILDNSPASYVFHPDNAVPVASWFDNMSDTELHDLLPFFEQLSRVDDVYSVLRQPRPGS

This experiment has as its target Carboxy-terminal domain RNA polymerase II polypeptide A small phosphatase 1 (Homo sapiens) (UniProt Q9GZU7). Briefly: inhibition of human SCP1 dephosphorylation activity – biochemical, colorimetric, uHTS, primary screen (AID 493091).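 Note: plate controls were DMSO wells with enzyme for no effect and wells lacking enzyme for full effect.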 Conditions: Recombinant Scp1, phosphopeptide, malachite green phosphate absorbance; at 20 µM; stronger effect = higher value. Put shortly: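 Incubation: 45 min enzyme reaction at room temperature / System: truncated SCP-1 phosphatase (76-261aa) / Reagent: Phospho 17-mer peptide substrate / Buffer or medium: Acidic Tris acetate buffer with magnesium and detergent / Signal: absorbance at 630 nm / Doses: one concentration, 20 µM, with 1.0% DMSO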
With `Cc1cc(=O)oc2c1c(C)nn2-c1ccc(Cl)cc1`, the inhibition was -6.94% (inactive).
In the case of `Cc1cc(NC(=O)[C@H](C)NC(=O)c2ccco2)ccc1Br` it was -11% (inactive).
For the molecule `N#CCc1c(C#N)c(N)nc(N2CCCC2)c1C#N`, the inhibition is -4.92% (inactive).
In the case of `COc1ccc(S(=O)(=O)N(C)CC(=O)N2CCCC2)cc1Cl` it was -2.74% (inactive); in that of `C=C1c2cccc(OC)c2O[C@H](C(=O)OCC)[C@@H]1CCCCCC`, 101% (active); in that of `CN(c1ccccc1)S(=O)(=O)c1ccc(Cl)c(C(=O)OCC(N)=O)c1`, -10.7% (inactive).
In the case of `CSc1nc(-c2ccco2)nn1C(=O)c1ccccc1Cl` it was -10.4% (inactive).
As for `O=C(c1ccccc1F)N1CCN(S(=O)(=O)c2ccc(Br)cc2)CC1`, the figure is -10.3% (inactive); as for `C/C=C(/C)C(=O)Nc1cccc(C2=NOC3(C2)C[C@@H](C(N)=O)N(C(=O)C2(C)CC2)C3)c1` (stereo partly drawn), -2.33% (inactive).
For the molecule `Cc1ccc(COC(=O)CN2C(=O)NC3(CCCC3)C2=O)cc1`, the inhibition was -2.24% (inactive).
As to `O=C(C(NS(=O)(=O)c1cccc2nsnc12)c1ccccc1)N1CCN(c2ccccn2)CC1` (stereo not drawn), the inhibition was -0.35% (inactive).
As for `CC(C)(C)c1cc(P(=O)(c2ccccc2)c2ccccc2)ccc1O`, the figure is 4.5% (inactive); as for `CCN(CC)S(=O)(=O)c1ccc(N2CCOCC2)c(NC(=O)C2COc3ccccc3O2)c1` (stereo not drawn), -9.66% (inactive); as for `O=C(C1CCC1)N1CCN(c2ccccc2)CC1`, -5.05% (inactive).
As for `O=C(Cc1ccc([N+](=O)[O-])cc1)N/N=C/c1ccco1`, the figure is -11.8% (inactive); as for `COc1cc(SC)ccc1C(=O)NNC(=O)C1COc2ccccc2O1` (stereo not drawn), 55.9% (active).
In the case of `Cc1cccc(-[n+]2c(-c3cccc(Br)c3)[nH]c3nc4ccccc4nc32)c1` it was -8.9% (inactive).
Consider `Cc1ccc(CNC(=O)CCNC(=O)Cn2ccc3ccccc3c2=O)cc1`, for which the inhibition was -12.1% (inactive).
For the molecule `N#CC1=C(SCc2ccc(C#N)cc2)N=C(N)C(c2nc(-c3ccccc3)cs2)C12CCCCC2` (stereo not drawn), the inhibition is -1.99% (inactive).
In the case of `CC1CCN(C(=O)Cn2nnnc2CN2CCOCC2)CC1` it was -6.52% (inactive); in that of `CC1(C)CC(=O)C2=C(C1)NCN(CCCN1CCOCC1)C2`, -1.79% (inactive).
As for `Cc1ccc(SCC(=O)NC(=O)NCc2ccco2)c(C)c1`, the figure is 70% (active); as for `COc1ccc(C2C3=C(OC(C)=O)c4ccccc4C3=Nc3c2c(=O)n(C)c(=O)n3C)cc1` (stereo not drawn), -10.3% (inactive).
In the case of `NNC(=O)C1CC(O)CN1S(=O)(=O)c1ccc(Cl)cc1` (stereo not drawn) it was -8.23% (inactive).
As to `Cn1c2ccccc2c(=O)c2c(=O)n(Cc3ccco3)c(COc3ccccc3)nc21`, the inhibition is 92.9% (active).
In the case of `Cc1sc2nc(CSCC(=O)NC3CCCCC3)[nH]c(=O)c2c1C` it was 1.62% (inactive); in that of `C[C@@H]1CN([C@@H](C)CO)C(=O)c2cccc(NS(=O)(=O)c3ccc(F)cc3)c2O[C@H]1CN(C)C(=O)NC1CCCCC1`, -0.48% (inactive).
As for `CCC(C)NC(=O)N[C@@H](CCSC)C(=O)O` (stereo partly drawn), the figure is -4.53% (inactive); as for `O=C(NCCCc1ccccc1)C1CCC(CNc2c(N3CCCCC3)c(=O)c2=O)CC1` (stereo not drawn), -5.39% (inactive); as for `O=C(CCn1ccc([N+](=O)[O-])n1)Nc1nccs1`, -5.19% (inactive).
In the case of `O=C(c1ccc2c(c1)OCO2)N1CCNc2ccccc2C1` it was 54.2% (active).
`COCCNC(=O)C(OC(=O)c1cccs1)c1ccc(F)cc1` (stereo not drawn): the inhibition is -8.1% (inactive).
As for `Cn1c(N)c(C(=O)COC(=O)c2cnc(Cl)c(Cl)c2)c(=O)n(C)c1=O`, the figure is -5.15% (inactive).
As for `CCN(CC)CCN(C(=O)c1cccc([N+](=O)[O-])c1)c1nc2ccc(OC)cc2s1`, the figure is -1.97% (inactive).
Regarding `Cc1ccc(/C=C/C(=O)Nc2cc(S(=O)(=O)N3CCCCCC3)ccc2OCC(F)(F)F)o1`, the inhibition was -9.11% (inactive).
As to `COc1ccc(Cl)cc1NC(=O)CCS(=O)(=O)c1cc2c(cc1C)NC(=O)CO2`, the inhibition was -1.24% (inactive).
Take `COC(=O)c1cc(OC)c(OC)cc1NC(=O)C1CCCO1` (stereo not drawn): the inhibition is -6.55% (inactive).
In the case of `CSCCC(NS(=O)(=O)c1ccc(C)cc1)C(=O)N(C)CC(=O)Nc1ccccc1Br` (stereo not drawn) it was -5.24% (inactive).
As for `CCn1c(=S)sc2c(=O)n(CC(=O)Nc3cccc(Br)c3)c(C)nc21`, the figure is -11% (inactive); as for `O=C(NCc1cccc(Cl)c1)C1CCN(c2nnc(N3CCCC3=O)s2)CC1`, -6.55% (inactive); as for `O=C(COC(=O)c1ccco1)NCc1ccc(Cl)cc1`, -4.57% (inactive).
For `COc1ccc(NC(=O)c2ccco2)cc1NC(=O)c1ccc(C#N)cc1F`, the inhibition was 6.99% (inactive).
In the case of `Cc1ccc(C2(C)NC(=O)N(CC(=O)N3CC(=O)Nc4ccccc43)C2=O)cc1` (stereo not drawn), the inhibition was -4.98% (inactive).
For `Cc1ccc(N2C(=O)CC(Nc3cccc4ccccc34)C2=O)cc1` (stereo not drawn), the inhibition was -3.84% (inactive).
As for `O=C(Nc1nc(-c2ccco2)c(-c2ccco2)s1)c1ccco1`, the figure is -3.82% (inactive).
With `O=C(COC(=O)c1cnccn1)Nc1cccc2ccccc12`, the inhibition was -9.56% (inactive).
Regarding `COc1cccc2sc(N(CCCN(C)C)C(=O)CCS(=O)(=O)c3ccccc3)nc12`, the inhibition was 8.55% (inactive).
As for `Cc1ccc(/C=C/C(=O)Nc2ccc([N+](=O)[O-])c(NC(=O)/C=C/c3ccc(C)o3)c2)o1`, the figure is 53.2% (active); as for `CC1CC(c2ccccc2)n2nc(NC(=O)c3cccs3)nc2N1` (stereo not drawn), 2.86% (inactive).
As for `CCOCCCNC(=S)Nc1ccc2nc(N3CCN(CC)CC3)cc(C)c2c1`, the figure is -1.55% (inactive); as for `O=C(NCCC1=CCCCC1)c1ccc(-n2cncn2)cc1`, 0.7% (inactive); as for `Cc1ccc2nc3c(cc(C(=O)NCCc4ccccc4)c(=N)n3CC3CCCO3)c(=O)n2c1` (stereo not drawn), 1.78% (inactive).
As for `N#Cc1ccc(C(=O)Nc2cccc3cccnc23)c(F)c1`, the figure is 100% (active); as for `CCc1ccc(C2C(C#N)=C(N)N(N3CCOCC3)C3=C2C(=O)CC(C)(C)C3)s1` (stereo not drawn), 8.56% (inactive); as for `Cc1noc(C)c1-c1ccc2ncnc(NC(C)c3ccco3)c2c1` (stereo not drawn), 8.09% (inactive).
For the molecule `COCCCn1c(Cc2csc(Nc3cccc(Cl)c3)n2)nnc1SCC(=O)OC1CCCCC1`, the inhibition was 58.9% (active).
In the case of `CC(C)C(O)C1CCN(Cc2nc(Cc3ccccc3Cl)no2)CC1` (stereo not drawn) it was -2.82% (inactive); in that of `COc1ccc(Cc2nnc(SCC(=O)Nc3ccc(C)c(Cl)c3)[nH]c2=O)cc1`, 48% (inactive); in that of `O=C(Nc1cccnc1)c1cc2cc(Br)ccc2oc1=O`, 101% (active).
For the molecule `C/C(=N\Nc1ncc(Cl)cc1Cl)c1ccc(S(=O)(=O)NCc2ccco2)cc1`, the inhibition was -6.85% (inactive).
As for `COc1cccc(NC(=O)CCNS(=O)(=O)c2ccc3c(c2)oc(=O)n3C)c1`, the figure is 6.79% (inactive); as for `COc1cccc(CNC(=O)CN(C)S(=O)(=O)c2ccc3c(c2)c(=O)n(C)c(=O)n3C)c1`, -11.9% (inactive).
On to `CC(C)CCN1CCC(C)(NC(=O)c2ccccc2)C1=O` (stereo not drawn), for which the inhibition is 5.05% (inactive).
On to `C[C@H](CO)N1C[C@H](C)[C@@H](CN(C)C(=O)NC2CCCCC2)Oc2ccc(NC(=O)c3ccncc3)cc2C1=O`, for which the inhibition is 57.7% (active).
As to `O=C(NNC(=O)c1ccc2ccccc2c1)c1ccc(Cl)cc1`, the inhibition is 99.5% (active).
Consider `CCNc1nc(NC(C)C)nc(OCCOC(=O)c2ccccc2)n1`, for which the inhibition is 2.19% (inactive).
In the case of `CCOC(=O)Cc1cc(=O)[nH]c(/N=C(\N)Nc2ccc(OC)cc2)n1` it was -0.71% (inactive).
For `Cc1c(CCO)c(=O)n(-c2ccccc2)n1S(=O)(=O)c1ccc(F)cc1`, the inhibition is -6.22% (inactive).
For `Cc1ccc(CN2CCN(Cc3cn(C)nc3-c3ccccc3)CC2CCO)o1` (stereo not drawn), the inhibition is -12.6% (inactive).
For `Cc1c(CCC(=O)N[C@@H](CC(C)C)C(=O)O)c(=O)oc2c(C)c3oc4c(c3cc12)CCCC4`, the inhibition is -2.45% (inactive).
As for `CSc1ccc(/C=N/NC(=O)c2cccc(Cl)c2)cc1`, the figure is 63.9% (active).
Consider `O=C(O)c1cccc(NC(=O)c2cc(-c3cccc(Cl)c3)nc3ccccc23)c1`, for which the inhibition is 5.17% (inactive).
In the case of `COc1ccc(C(=O)NC(=S)Nc2ccccc2N2CCN(S(C)(=O)=O)CC2)cc1OC` it was -10.7% (inactive).
As for `Cc1cccc(N=Nc2c(O)[nH]c3ccc(F)cc23)c1`, the figure is -10.6% (inactive); as for `Cc1ccc2cc(/C=N/Nc3ccc(C(=O)O)cc3)c(Cl)nc2c1`, 0.89% (inactive); as for `COC(=O)c1cccc(NC(=O)c2cccc(N3C(=O)CCC3=O)c2)c1`, -7.64% (inactive).
As for `Cc1ccc(C)c(-c2nnc(NC(=O)CS(=O)(=O)c3ccccc3)o2)c1`, the inhibition is -3.82% (inactive).
In the case of `C=CCn1c(=S)[nH]c2nc3c(cc2c1=O)COC(C)(C)C3` it was -8.72% (inactive); in that of `Cc1cc(C)n2nc(SCC(=O)NC(=O)NCc3ccco3)nc2n1`, 7.37% (inactive).
Turning to `S=C(NCc1ccc2c(c1)OCO2)NCc1ccco1`, the inhibition is -10.4% (inactive).
In the case of `O=C(N/N=C/c1ccco1)c1ccc(C(=O)N/N=C/c2ccco2)o1` it was 83.9% (active); in that of `O=C(CCc1n[nH]c(=O)[nH]c1=O)N/N=C/c1ccc(Br)o1`, 2.94% (inactive).
Consider `Cc1ccccc1NC(=O)CN1C(=O)N/C(=C\c2cccn2-c2cccc(C(=O)O)c2)C1=O`, for which the inhibition was 65.5% (active).
In the case of `N#CC1=C(SCc2ccccc2)NC(=O)C(C#N)C12CCCC2` (stereo not drawn) it was 68.9% (active); in that of `COc1ccc(C(=O)N(CCN2CCOCC2)CC(=O)NC2CCCC2)cc1OC`, -4.37% (inactive); in that of `CO/N=C(\C(=O)N[C@@H]1C(=O)N2C(C(=O)O)=C(COC(C)=O)CS[C@H]12)c1csc(N)n1` (stereo in doubt), 69.7% (active) and 11.4% (inactive) and 72.2% (active).
Regarding `NC(=O)C1=C[C@H](c2csc3ccccc23)C[C@H](OCc2ccc(CO)cc2)O1`, the inhibition was -0.48% (inactive).
Regarding `COc1cnn(-c2ccc([N+](=O)[O-])cc2)c(=O)c1Cl`, the inhibition was -3.84% (inactive).

Broadly, the inhibition is the drop in the measured response relative to a control, in per cent.
